Reference: PubChem BioAssay AID602408 (Southern Research Specialized Biocontainment Screening …, 2012)
Several values for one entry are separate records, joined by “and”; a condition that tells them apart may be missing. Equal entries are not always repeated. Activity calls are given as the source filed them.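 The calls were made as follows: active = inhibition of phage lysis above 30%; inactive = the rest.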

Experiments:
[1] = tested on: E. coli UTI89 K1 capsule, phage lysis, A600; assay: inhibition of K1F phage lysis of E. coli UTI89, confirmation, bacterial capsule biogenesis project, UTI89 strain, A600 absorbance, round 2 (AID 602408)
Procedure, shortened: (§1)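 Material – Escherichia coli K1 strain UTI89, whole bacterial cells · Buffer or medium – LB broth · Probe or stimulus – K1F phage · Dosing – 1% DMSO final · Times – 1.5 h pre-incubation, 2 h phage at 37 °C · Signal – absorbance at 600 nm (OD600) · Evaluation – Capsule-dependent phage lysis from OD600, with pre-phage OD600 flagging growth effects · Replicates – duplicates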

[2] = as above; conditions: E. coli UTI89 K1 capsule, phage lysis, A600; at 100 µM (top of the series)
Procedure, shortened: as §1

| SMILES | IC50 [1] | inhibition of phage lysis [2] |
| --- | --- | --- |
| CCCc1ccc(-c2cc(NC(=O)c3c(F)cccc3F)c(C(=O)O)s2)cc1 | 2.63 µM | – |
| O=C(O)c1sc(-c2ccc(OCC(F)(F)F)cc2)cc1NC(=O)c1c(F)cc(F)cc1F | 94.9 µM | – |
| O=C(NC1CCNCC1)c1ccc2ncsc2c1 | – | -6.19% (inactive) |
| CCCc1ccc(-c2cc(NC(=O)c3c(F)cc(F)cc3F)c(C(=O)O)s2)cc1 | 15.9 µM | – |
| Cc1ccc(-c2cc(NC(=O)c3cccc(F)c3)c(C(=O)O)s2)cc1 | 44.5 µM | – |
| COc1cc(NC(=O)c2ccc3ncsc3c2)ccn1 | 7.75 µM | – |
| O=C(Nc1ncccc1O)c1ccc2ncsc2c1 | – | 0.85% (inactive) |
| CCOc1ccc(-c2cc(NC(=O)c3c(F)cccc3C(F)(F)F)c(C(=O)O)s2)cc1 | 52.6 µM | – |
| O=C(Nc1cc(-c2ccc(OCCCC(F)(F)F)cc2)sc1C(=O)O)c1cc(Br)c(Br)o1 | 32.2 µM | 12.2% (inactive) |
| O=C(Nc1cc(-c2ccccc2)sc1C(=O)O)c1cccc(Cl)c1 | 85.5 µM | – |
| CC(C)c1ccc(-c2cc(NC(=O)c3cc4ccccc4o3)c(C(=O)O)s2)cc1 | 23.6 µM | – |
| CCCc1ccc(-c2cc(NC(=O)c3cc(Br)c(Br)o3)c(C(=O)O)s2)cc1 | 6.78 µM | – |
| O=C(O)c1sc(-c2ccc(OCC(F)(F)F)cc2)cc1NC(=O)c1c(F)cccc1F | 2.86 µM | – |
| COc1ccc2nc(NC(=O)c3cccs3)sc2c1 | – | 24% (inactive) |
| O=C(O)c1sc(-c2ccc(OCCC(F)(F)F)cc2)cc1NC(=O)c1c(F)cc(F)cc1F | 3.11 µM | – |
| O=C(Nc1ccnc(F)c1)c1ccc2ncsc2c1 | 4.62 µM | – |
| COc1ccc2nc(NC(=O)c3ccco3)sc2c1 | – | 0.81% (inactive) |
| COc1ccc2nc(NC(=O)c3ccc(Br)s3)sc2c1 | 2.33 µM | – |

| SMILES | IC50 [1] | inhibition of phage lysis [2] |
| --- | --- | --- |
| CC(C)c1ccc(-c2cc(NC(=O)c3ccc(Br)o3)c(C(=O)O)s2)cc1 | 2.81 µM | – |
| O=C(Nc1cc(-c2ccc(C(F)(F)F)cc2)sc1C(=O)O)c1ccc(Br)o1 | 9.74 µM | – |
| Cc1ccc(-c2cc(NC(=O)c3c(F)cccc3F)c(C(=O)O)s2)cc1 | 21.3 µM | – |
| O=C(Nc1ccnc(Br)c1)c1ccc2ncsc2c1 | 4.26 µM | – |
| COc1cc2sc(NC(=O)c3ccc(Br)s3)nc2cc1F | – | -6.05% (inactive) |
| O=C(O)c1sc(-c2ccc(OCCCC(F)(F)F)cc2)cc1NC(=O)c1c(F)cccc1F | 10.3 µM | – |
| O=C(Nc1ccncc1F)c1ccc2ncsc2c1 | 18.6 µM | – |
| O=C(Nc1ccnc(Cl)c1)c1ccc2ncsc2c1 | 2.57 µM | – |
| O=C(O)c1sc(-c2ccc(OCCCC(F)(F)F)cc2)cc1NC(=O)c1c(F)cc(F)cc1F | 5.53 µM | – |
| O=C(Nc1cc(-c2ccc(OCCC(F)(F)F)cc2)sc1C(=O)O)c1ccc(Br)o1 | 0.84 µM | – |
| O=C(Nc1cc(-c2ccc(OCCCC(F)(F)F)cc2)sc1C(=O)O)c1ccc(Br)o1 | 1.78 µM | – |
| CCOc1ccc(-c2cc(NC(=O)c3cccc(Cl)c3)c(C(=O)O)s2)cc1 | 64.9 µM | – |
| CCCCOc1ccc(-c2cc(NC(=O)c3c(F)cccc3F)c(C(=O)O)s2)cc1 | < 0.78 µM | – |
| CCCCOc1ccc(-c2cc(NC(=O)c3c(F)cc(F)cc3F)c(C(=O)O)s2)cc1 | 6.39 µM | – |
| O=C(NCCc1ccncc1)c1ccc2ncsc2c1 | – | 8.25% (inactive) |
| O=C(NCc1ccncc1)c1ccc2ncsc2c1 | – | -2.06% (inactive) |
| O=C(Nc1cc(-c2ccccc2)sc1C(=O)O)c1ccc2c(c1)OCCO2 | 89.1 µM | – |
| O=C(Nc1cc(-c2ccc(OCC(F)(F)F)cc2)sc1C(=O)O)c1ccc(Br)o1 | 4.9 µM | – |

Second part, led by results:

| IC50 [1] | SMILES | inhibition of phage lysis [2] |
| --- | --- | --- |
| 17.5 µM | [N-]=[N+]=NCCOc1ccc(-c2cc(NC(=O)c3c(F)cccc3F)c(C(=O)O)s2)cc1 | – |
| 6.99 µM | CC(C)(C)c1ccc(-c2cc(NC(=O)c3c(F)cccc3F)c(C(=O)O)s2)cc1 | – |
| 4.85 µM | CCOc1ccc(-c2cc(NC(=O)c3ccc(Br)o3)c(C(=O)O)s2)cc1 | – |
| 20.1 µM | CCOc1ccc(-c2cc(NC(=O)c3cccc(F)c3)c(C(=O)O)s2)cc1 | – |
| 11.3 µM | Cc1ccc(-c2cc(NC(=O)c3ccc(Br)o3)c(C(=O)O)s2)cc1 | – |
| 14.8 µM | O=C(NCc1cc([N+](=O)[O-])ccc1O)c1cccnc1Sc1ccccc1Cl | – |
| 20.9 µM | O=C(O)c1sc(-c2ccc(C(F)(F)F)cc2)cc1NC(=O)c1c(F)cccc1F | – |
| 23.3 µM | CCCCOc1ccc(-c2cc(NC(=O)c3cc(Br)c(Br)o3)c(C(=O)O)s2)cc1 | – |
| 42.2 µM | O=C(Nc1cc(-c2ccccc2)sc1C(=O)O)c1ccc(Br)o1 | – |
| 13.9 µM | CCOc1ccc(-c2cc(NC(=O)c3ccc(Br)s3)c(C(=O)O)s2)cc1 | – |
| 1.05 µM | O=C(Nc1ccncc1)c1ccc2ncsc2c1 | 17.9% (inactive) |
| 9.77 µM | O=C(O)c1sc(-c2ccc(OC(F)(F)F)cc2)cc1NC(=O)c1c(F)cccc1F | – |
| 8.06 µM | CCCOc1ccc(-c2cc(NC(=O)c3c(F)cc(F)cc3F)c(C(=O)O)s2)cc1 | – |
| 2.8 µM and 3.73 µM | CCOc1ccc(-c2cc(NC(=O)c3c(F)cccc3F)c(C(=O)O)s2)cc1 | – |
| 68.1 µM | O=C(Nc1cc(-c2ccccc2)sc1C(=O)O)c1cccs1 | – |
| 0.84 µM | O=C(O)c1sc(-c2ccc(OCCC(F)(F)F)cc2)cc1NC(=O)c1c(F)cccc1F | – |
| 59.9 µM | CCOc1ccc(-c2cc(NC(=O)c3ccc(OC)c(OC)c3)c(C(=O)O)s2)cc1 | – |
| 37.9 µM | CC1=NN2C(=N)/C(=C\c3ccc(SCc4ccco4)o3)C(=O)N=C2S1 | – |
| 5.06 µM | CCOc1ccc2nc(NC(=O)c3ccc(Br)s3)sc2c1 | – |
| 9.72 µM | CC(C)(C)c1ccc(-c2cc(NC(=O)c3cccc(F)c3)c(C(=O)O)s2)cc1 | – |
| 0.85 µM | CCCCOc1ccc(-c2cc(NC(=O)c3ccc(Br)o3)c(C(=O)O)s2)cc1 | – |
| 4.6 µM | O=C(Nc1cc(-c2ccc(OC(F)(F)F)cc2)sc1C(=O)O)c1ccc(Br)o1 | – |
| 1.43 µM | CCCc1ccc(-c2cc(NC(=O)c3ccc(Br)o3)c(C(=O)O)s2)cc1 | – |
| 20 µM | CCOc1ccc(-c2cc(NC(=O)c3c(F)cc(F)cc3F)c(C(=O)O)s2)cc1 | – |
| 2.01 µM | O=C(ONc1ccc(N=NC(=O)c2ccccc2O)cc1)c1ccccc1 | – |
| 5.88 µM | CC(C)c1ccc(-c2cc(NC(=O)c3c(F)cccc3F)c(C(=O)O)s2)cc1 | – |
| 18.4 µM | CC(C)c1ccc(-c2cc(NC(=O)c3cccc(F)c3)c(C(=O)O)s2)cc1 | – |
| 43.9 µM | CC1(C(=O)O)CCC(C(=O)Nc2ccc3ccccc3c2)C1(C)C (configuration not stated) | – |
| 8.75 µM | COc1ccc(-c2cc(NC(=O)c3ccc(Br)o3)c(C(=O)O)s2)cc1 | – |
